Assays:
[1] = molecular target: T1, Sodium-dependent serotonin transporter (Rattus norvegicus, UniProt P31652); assay: Binding affinity for serotonin transporter was determined in rat cortical membrane; assay type: cell membranes
[2] = molecular target: Dopamine receptor D2 and D3 (Rattus norvegicus, UniProt P19020+P61169); assay: In vitro binding affinity for D2/D3 receptors in rat striatal homogenates by [125I]NCQ298 displacement.
[3] = molecular target: T2, Sodium-dependent dopamine transporter (Rattus norvegicus, UniProt P23977); assay: Binding affinity for dopamine transporter was determined in rat striatal membrane; assay type: cell membranes, Striatum
Sigma 2 receptor [4] = assay: Sigma 2 binding assay was done rat liver membrane, by labeling the binding site with [3H]-DTG (DuPont-NEN) in the presence of […]-pentazocine (100 nM)
Method in brief: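 P2 membranes from male Sprague-Dawley rat liver (35 µg protein) with 3 nM [3H]DTG plus 100 nM unlabelled (+)-pentazocine to mask σ1, 50 mM Tris-HCl pH 8.0, 120 min, 25 °C; GF/B filtration; nonspecific with 5 µM DTG. IC50 in triplicate from 5-10 concentrations, Ki via Cheng-Prusoff (Kd 17.9 nM), mean ± SEM.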

Sigma 2 receptor [5] = assay: Sigma 2 binding assay was done rat liver membrane, by labeling the binding site with [3H]DTG (DuPont-NEN) in the presence of […]-pentazocine (100 nM)
[6] = molecular target: T2, Sodium-dependent dopamine transporter; assay: Binding affinity for dopamine transporter was determined in rat striatal membrane.; assay type: cell membranes
[7] = molecular target: T1, Sodium-dependent serotonin transporter; assay: Binding affinity for serotonin transporter was determined in rat cortical membrane.; assay type: cell membranes

T2 sequence (P23977 whole entry): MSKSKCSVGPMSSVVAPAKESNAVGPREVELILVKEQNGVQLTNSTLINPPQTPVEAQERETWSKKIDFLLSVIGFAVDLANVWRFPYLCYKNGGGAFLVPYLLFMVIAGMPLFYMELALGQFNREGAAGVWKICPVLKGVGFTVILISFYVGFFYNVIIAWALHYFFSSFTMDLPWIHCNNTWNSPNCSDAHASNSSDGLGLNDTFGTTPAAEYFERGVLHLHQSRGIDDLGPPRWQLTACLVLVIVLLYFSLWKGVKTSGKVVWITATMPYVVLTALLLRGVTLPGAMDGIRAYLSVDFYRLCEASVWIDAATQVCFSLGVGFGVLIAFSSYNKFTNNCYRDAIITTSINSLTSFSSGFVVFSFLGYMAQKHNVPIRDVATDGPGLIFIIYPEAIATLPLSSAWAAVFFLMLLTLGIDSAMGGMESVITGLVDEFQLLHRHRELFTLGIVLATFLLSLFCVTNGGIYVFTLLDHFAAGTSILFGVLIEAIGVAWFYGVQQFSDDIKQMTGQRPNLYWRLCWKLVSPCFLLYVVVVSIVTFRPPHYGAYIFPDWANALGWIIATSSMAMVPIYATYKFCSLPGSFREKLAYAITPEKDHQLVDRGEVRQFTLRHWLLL
T1 sequence (P31652 whole entry): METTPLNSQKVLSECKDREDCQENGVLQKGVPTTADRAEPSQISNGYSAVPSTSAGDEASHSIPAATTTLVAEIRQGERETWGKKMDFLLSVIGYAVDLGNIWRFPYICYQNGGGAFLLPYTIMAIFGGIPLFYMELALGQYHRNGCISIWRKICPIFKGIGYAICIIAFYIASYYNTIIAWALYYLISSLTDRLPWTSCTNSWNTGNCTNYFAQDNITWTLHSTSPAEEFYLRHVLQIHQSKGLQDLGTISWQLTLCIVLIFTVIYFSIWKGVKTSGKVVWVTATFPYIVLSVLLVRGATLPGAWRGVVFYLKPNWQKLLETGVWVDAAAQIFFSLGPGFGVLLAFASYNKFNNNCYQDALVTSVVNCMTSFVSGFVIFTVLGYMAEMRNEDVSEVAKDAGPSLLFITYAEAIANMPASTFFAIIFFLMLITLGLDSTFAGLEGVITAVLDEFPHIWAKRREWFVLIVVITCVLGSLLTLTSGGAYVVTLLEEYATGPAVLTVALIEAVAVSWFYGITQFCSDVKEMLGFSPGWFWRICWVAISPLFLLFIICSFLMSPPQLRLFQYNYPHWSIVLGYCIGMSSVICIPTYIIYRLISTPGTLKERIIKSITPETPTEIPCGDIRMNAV

SMILES	Ki [2]	Ki (Sigma 2 receptor [4])	Ki [6]	further results
O[C@H]1Cc2ccccc2C[C@@H]1N1C2CCC1CC(c1ccccc1)C2 (stereo partly specified)	3385 nM			Ki [1]: 1680 nM; Ki [3]: 1070 nM
O[C@@H](CN1CCC2(CCc3ccccc32)CC1)c1cccc(Br)c1	> 1000 nM	12.7 nM		
CN1CC2(CCN(C[C@H](O)c3cccc(Br)c3)CC2)c2ccccc21	> 1000 nM			Ki (Sigma 2 receptor [5]): 99.2 nM
CN1CC2(CCN([C@@H]3CN(Cc4ccc(F)cc4)CC[C@H]3O)CC2)c2ccccc21	> 1000 nM			
OC(CN1C2CCC1CC(c1ccccc1)C2)c1ccccc1 (stereo unspecified)		32.7 nM		Ki [3]: 41.5 nM
O[C@H]1CCN(Cc2cccc(I)c2)C[C@@H]1N1C2CCC1CC(c1ccccc1)C2 (stereo partly specified)	1967 nM	275 nM	1070 nM	Ki [7]: 4430 nM
OC(CN1C2CCC1CC(c1ccccc1)C2)c1ccc(Cl)c(Cl)c1 (stereo unspecified)		18.8 nM	23.6 nM	
CN1CC2(CCN([C@@H]3CCCC[C@H]3O)CC2)c2ccccc21	> 1000 nM	357 nM		
OC(CN1C2CCC1CC(c1ccccc1)C2)c1cccc(Br)c1 (stereo unspecified)	2658 nM	9.87 nM	23.6 nM	Ki [7]: 27 nM
O[C@H]1CCN(Cc2ccc(F)cc2)C[C@@H]1N1C2CCC1CC(c1ccccc1)C2 (stereo partly specified)	8795 nM	260 nM	4180 nM	Ki [7]: 9200 nM
OC(CCCN1C2CCC1CC(c1ccccc1)C2)c1ccc(F)cc1 (stereo unspecified)				Ki [3]: 464 nM
O[C@@H]1CCN(Cc2cccc(I)c2)C[C@H]1N1CCC2(CCc3ccccc32)CC1	> 1000 nM			Ki (Sigma 2 receptor [5]): 224 nM
O[C@@H]1CCCC[C@H]1N1CCC2(CCc3ccccc32)CC1	> 1000 nM			Ki (Sigma 2 receptor [5]): 30 nM
OC(CN1C2CCC1CC(c1ccccc1)C2)c1ccccc1Br (stereo unspecified)		7.71 nM	67.2 nM	
CN1CC2(CCN(C[C@H](O)Cc3ccc(Br)cc3)CC2)c2ccccc21	> 1000 nM			Ki (Sigma 2 receptor [5]): 22.9 nM
O[C@H]1CCCC[C@@H]1N1C2CCC1CC(c1ccccc1)C2 (stereo partly specified)	> 38000 nM	118 nM		Ki [1]: 3420 nM; Ki [3]: 2810 nM
OC(CN1C2CCC1CC(c1ccccc1)C2)c1c(Cl)cccc1Cl (stereo unspecified)		15.9 nM	42 nM	
OC(CN1C2CCC1CC(c1ccccc1)C2)c1ccc(Br)cc1 (stereo unspecified)	5092 nM	11.3 nM	73.8 nM	Ki [7]: 30.1 nM
CN1CC2(CCN([C@@H]3Cc4ccccc4C[C@H]3O)CC2)c2ccccc21	> 1000 nM			
O=C(CN1C2CCC1CC(c1ccccc1)C2)c1ccc(F)cc1 (stereo unspecified)		73.3 nM	222 nM	
OC(Cc1ccc(Br)cc1)CN1C2CCC1CC(c1ccccc1)C2 (stereo unspecified)	1490 nM	4.95 nM		Ki [1]: 234 nM; Ki [3]: 306 nM
O[C@H](Cc1ccc(Br)cc1)CN1CCC2(CCc3ccccc32)CC1	> 1000 nM			Ki (Sigma 2 receptor [5]): 8.8 nM
CN1CC2(CCN([C@@H]3CN(Cc4cccc(I)c4)CC[C@H]3O)CC2)c2ccccc21	> 1000 nM			Ki (Sigma 2 receptor [5]): 139 nM
O=C(CCCN1C2CCC1CC(c1ccccc1)C2)c1ccc(F)cc1 (stereo unspecified)	16.3 nM	15.4 nM	129 nM	Ki [7]: 88.6 nM
O=C(CCCN1CCC2(CCc3ccccc32)CC1)c1ccc(F)cc1				Ki (Sigma 2 receptor [5]): 3.3 nM
CN1CC2(CCN(CCCC(=O)c3ccc(F)cc3)CC2)c2ccccc21	56.5 nM	60.8 nM		
O[C@@H]1CCN(Cc2ccc(F)cc2)C[C@H]1N1CCC2(CCc3ccccc32)CC1	> 1000 nM			Ki (Sigma 2 receptor [5]): 67 nM
O[C@@H]1Cc2ccccc2C[C@H]1N1CCC2(CCc3ccccc32)CC1	> 1000 nM			
